Test results as given in the array DNA melting data of Ke et al. (doi:10.1101/2024.01.08.574731).

How the values were obtained:
[1] = melting temperature; fluorescence melt of hairpins on a sequencing array, two-state fit, raised by 9.35 °C to match UV melts; conditions: sodium 0.088 M
In short: (§1)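 Library hairpins on a sequenced MiSeq flow cell carried annealed Cy3 and quencher oligos, and their Cy3 fluorescence was imaged in 50 mM Na-HEPES pH 8.0 with 25 mM NaCl, in 2.5 °C steps up to 60 °C. Signals were normalised to Cy3 before quenching and to control constructs. Melting temperature and folding enthalpy were obtained from bootstrapped two-state fits, combined by inverse-variance weighting across four replicates, and the fitted temperatures were then raised by 9.35 °C to match UV melts.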

[2] = folding enthalpy; higher = less favourable; fluorescence melt of hairpins on a sequencing array, two-state fit; conditions: sodium 0.088 M
In short: as §1

| Sequence | Tm [1] | folding enthalpy [2] |
| --- | --- | --- |
| TTGCAGAAATGCAA (((((....))))) | 42.3 °C | -20.8 kcal/mol |
| GTGCTGGGAAACTAGCGC (.(((.(....).))).) | 45.5 °C | -29.7 kcal/mol |
| GTAAGGCGAAAGCCCTAC (((.(((....))).))) | 36 °C | -13.5 kcal/mol |
| GTAATCACGAAAGTGTAC (((..(((....)))))) | 29.3 °C | -10.9 kcal/mol |
| GGGTTTGGAAACGAACTC (.(((.(....).))).) | 32.4 °C | -24 kcal/mol |
| GGGCACGAAAGTGCGCCC ((((((....)))..))) | 54.9 °C | -11.8 kcal/mol |
| GAACTAGGAAACTGGTTC ((((.((....)).)))) | 43 °C | -29 kcal/mol |
| GGCTAGCGAAAGCTTGCC (((.(((....))).))) | 65.6 °C | -36.3 kcal/mol |
| GGACAACGAAAGTTTCC (((.(((....)))))) | 38.3 °C | -20.1 kcal/mol |
| GGCATCGAAAGATAAGCC ((((((....)))..))) | 44.7 °C | -27.9 kcal/mol |
| GACCGCGAAAGCGCGTC ((((((....))).))) | 63.1 °C | -21 kcal/mol |
| GACCCCGAAAGGGCGTC ((((((....))).))) | 56.7 °C | -36.6 kcal/mol |
| GATCTGTGCACAGATC ((((((....)))))) | 57.9 °C | -48.9 kcal/mol |
| GTAGGGCGAAAGCCGTAC (((.(((....))).))) | 56.8 °C | -23.6 kcal/mol |
| GATTCCGAAAGGAATC ((((((....)))))) | 64.9 °C | -35.7 kcal/mol |
| GATCAACTTTTTGATC ((((((....)))))) | 43.3 °C | -37.8 kcal/mol |
| CGTGTCGGAAACGAAACG (((.(((....))).))) | 47.1 °C | -35.6 kcal/mol |
| GTGATTGGAAACAACCAC (((.(((....))).))) | 37.5 °C | -31.3 kcal/mol |
| GGAAAGCGAAAGCTTCC (((.(((....)))))) | 53.7 °C | -18.1 kcal/mol |
| GATCGGTATACCGATC ((((((....)))))) | 64.3 °C | -36.7 kcal/mol |
| GTGAACCGAAAGGTCAC (((.(((....)))))) | 54.9 °C | -27.2 kcal/mol |
| CGATACGGAAACGTGTCG (((.(((....))).))) | 52.8 °C | -51.4 kcal/mol |
| GTAATCCCGAAAGGGTAC (((..(((....)))))) | 27.5 °C | -11.1 kcal/mol |

| Sequence | Tm [1] | folding enthalpy [2] |
| --- | --- | --- |
| GATCCTCATCAGGATC ((((((....)))))) | 49.7 °C | -37 kcal/mol |
| GCTGCCCGAAAGGGTAGC (((.(((....))).))) | 69 °C | -40.5 kcal/mol |
| GATCAGTCACCTGATC ((((((....)))))) | 49.6 °C | -36.4 kcal/mol |
| GCGGAACCGAAAGGTCGC (((..(((....)))))) | 54.7 °C | -27.7 kcal/mol |
| GCAGACTCGAAAGAGTGC (((..(((....)))))) | 43.4 °C | -16 kcal/mol |
| GCCCTGCGAAAGCACAGC ((..(((....)))..)) | 27.4 °C | -8.54 kcal/mol |
| GATCTTCTGAAGATC ((((((...)))))) | 43.6 °C | -37 kcal/mol |
| GGGCATGCGAAAGCACCC (((..(((....)))))) | 42.3 °C | -18.6 kcal/mol |
| GTTGACGGAAACGCCAAC ((((.((....)).)))) | 49.6 °C | -39.8 kcal/mol |
| GCGGTCGGAAACGACTGC ((.((((....)))).)) | 64.2 °C | -41.5 kcal/mol |
| GTCGCCGAAAGGCGAGAC ((((((....)))..))) | 51.8 °C | -7.32 kcal/mol |
| GCGCAGCGAAAGCTCTGC ((..(((....)))..)) | 38.5 °C | -7.6 kcal/mol |
| GAATCGGGAAACCAATTC ((((.((....)).)))) | 28.4 °C | -16.3 kcal/mol |
| GCTATGCGAAAGCGGAGC (((..((....))..))) | 53.6 °C | -26.3 kcal/mol |
| GCTACTCGAAAGAGGAGC (((.(((....))).))) | 61.6 °C | -37.4 kcal/mol |
| GCGTACGAAAGTAACGC ((((((....))).))) | 59.4 °C | -40.2 kcal/mol |
| CGTGCGGAAACGCCTACG ((((((....)))..))) | 39.1 °C | -15.3 kcal/mol |
| GATCATGAATATGATC ((((((....)))))) | 54.5 °C | -46.8 kcal/mol |
| GCCAGCGGAAACGCTGAC (.(((((....))))).) | 51.5 °C | -13.7 kcal/mol |
| GATCTAGGTGTAGATC ((((((....)))))) | 42.9 °C | -31 kcal/mol |
| GTTATCGGAAACGATAGC (.(((((....))))).) | 43.4 °C | -21.5 kcal/mol |
| GATGACGAAAGTCAATC ((((((....))).))) | 43.7 °C | -16.2 kcal/mol |
| GCCACCGGAAACGGTGAC (.(((((....))))).) | 48.8 °C | -14 kcal/mol |

| Sequence | Tm [1] | folding enthalpy [2] |
| --- | --- | --- |
| GTTAATCGAAAGATGAAC (((.(((....))).))) | 38.3 °C | -25.1 kcal/mol |
| GGGGACGAAAGTCGTCCC ((((((....)))..))) | 61.3 °C | -20.8 kcal/mol |
| GATCTATTACTAGATC ((((((....)))))) | 39.2 °C | -32.4 kcal/mol |
| GATCAAAGCCTTGATC ((((((....)))))) | 44.1 °C | -28.4 kcal/mol |
| GACTCTGGAAACAGAATC ((.((((....)))).)) | 28.5 °C | -22.3 kcal/mol |
| GATCACTTGGTGATC ((((((...)))))) | 59.1 °C | -37.5 kcal/mol |
| GATCACTGTGGTGATC ((((((....)))))) | 59.4 °C | -45.6 kcal/mol |
| GCTGGCGAAAGCCTAAGC ((((((....)))..))) | 51.5 °C | -16.5 kcal/mol |
| GATCATTTAAATGATC ((((((....)))))) | 48.4 °C | -46.3 kcal/mol |
| GGCAACGGAAACATCGCC (((.(.(....).).))) | 24.5 °C | -16.7 kcal/mol |
| GTTCGCGAAAGCGTAAAC ((((((....)))..))) | 31.9 °C | -10.3 kcal/mol |
| GATCGGGGAAACCCGACC (.(((((....))))).) | 43.5 °C | -13.6 kcal/mol |
| GAATTAGAAATAATTC ((((((....)))))) | 33.3 °C | -18.5 kcal/mol |
| GCGCGGTCGAAAGACCGC (((..(((....)))))) | 67 °C | -5.31 kcal/mol |
| GCGTCCGCACGC ((((....)))) | 52.8 °C | -17.2 kcal/mol |
| TAACCGAAAGGTTA (((((....))))) | 56.7 °C | -15.2 kcal/mol |
| GACACGGGAAACCGCATC ((..(((....)))..)) | 20.4 °C | -11.1 kcal/mol |
| GACCTGCGAAAGCATGTC (((.(((....))).))) | 49.9 °C | -28.4 kcal/mol |
| GCGACTGGAAACGGTTGC ((.((.(....).)).)) | 43.9 °C | -32.1 kcal/mol |
| GATCTAGTAGTAGATC ((((((....)))))) | 43.4 °C | -29.1 kcal/mol |
| GATCTTGCAGAAGATC ((((((....)))))) | 46.8 °C | -34.8 kcal/mol |
| CGCGATCGGAAACGAGCG (((..(((....)))))) | 53 °C | -34.2 kcal/mol |
| GACACTGCGAAAGCAGTC (((..(((....)))))) | 31.4 °C | -8.12 kcal/mol |

| Sequence | Tm [1] | folding enthalpy [2] |
| --- | --- | --- |
| GGGTTTGGAAACAAGTCC ((..(((....)))..)) | 30.4 °C | -22.3 kcal/mol |
| GCAGCGCGAAAGCTCAGC ((.(.((....)).).)) | 39.9 °C | -10.6 kcal/mol |
| GAAGTAGGAAACTACTTC (((((((....))))))) | 52.5 °C | -42.6 kcal/mol |
| GTCACTCGAAAGAGGAC (((.(((....)))))) | 45.8 °C | -23.9 kcal/mol |
| GGCGCTGGAAACAACGCC ((((.((....)).)))) | 55.2 °C | -41 kcal/mol |
| GATCGTACAGACGATC ((((((....)))))) | 52.5 °C | -54.1 kcal/mol |
| GCACAGGGAAACCTGTGC (((((((....))))))) | 69.3 °C | -38 kcal/mol |
| GGGCTGGGAAACCGGCTC (.((.((....)).)).) | 49.1 °C | -19.7 kcal/mol |
| GGTATGTCGAAAGACACC (((..(((....)))))) | 34.8 °C | -12.1 kcal/mol |
| GATTTCGGAAACGGAATC ((((.((....)).)))) | 45 °C | -38.9 kcal/mol |
| GTAGGAGAAATCCTAC ((((((....)))))) | 47.3 °C | -26.7 kcal/mol |
| GATCTCCATTGAGATC ((((((....)))))) | 52.3 °C | -33.7 kcal/mol |
| GATCAGGCCTCTGATC ((((((....)))))) | 52.1 °C | -49.2 kcal/mol |
| GACAAACGAAAGTTAGTC (((.(((....))).))) | 44.3 °C | -30.9 kcal/mol |
| GGTCTTCGAAAGAACACC (((.(((....))).))) | 32.6 °C | -26.6 kcal/mol |
| GAAACCGAAAGGTCTTTC ((((((....)))..))) | 32.3 °C | -14 kcal/mol |
| GATCGTGGAGACGATC ((((((....)))))) | 57.8 °C | -42.4 kcal/mol |
| GATCCATAGTTGGATC ((((((....)))))) | 50.6 °C | -33.2 kcal/mol |
| GATCCCCGAAAGGGCATC (((.(((....))).))) | 34.3 °C | -14.3 kcal/mol |
| GTGCTTCGAAAGAACAC (((.(((....)))))) | 42.8 °C | -32.1 kcal/mol |
| GATCTACCCTTAGATC ((((((....)))))) | 41.8 °C | -35.6 kcal/mol |
| GAAGGCCGAAAGGCATTC (((.(((....))).))) | 62.6 °C | -24.2 kcal/mol |
| GGACGTGGAAACGCGTCC (((((.(....).))))) | 61.9 °C | -45.2 kcal/mol |
